Here are results for 7 molecules from paper PMC12334608 (Nature Communications, 2025).

Where two headings read alike, the source gives them in different places.

Series [1] addresses T1, ACOX-1.1 (Caenorhabditis elegans, UniProt O62140).
T1 sequence (O62140 1-674): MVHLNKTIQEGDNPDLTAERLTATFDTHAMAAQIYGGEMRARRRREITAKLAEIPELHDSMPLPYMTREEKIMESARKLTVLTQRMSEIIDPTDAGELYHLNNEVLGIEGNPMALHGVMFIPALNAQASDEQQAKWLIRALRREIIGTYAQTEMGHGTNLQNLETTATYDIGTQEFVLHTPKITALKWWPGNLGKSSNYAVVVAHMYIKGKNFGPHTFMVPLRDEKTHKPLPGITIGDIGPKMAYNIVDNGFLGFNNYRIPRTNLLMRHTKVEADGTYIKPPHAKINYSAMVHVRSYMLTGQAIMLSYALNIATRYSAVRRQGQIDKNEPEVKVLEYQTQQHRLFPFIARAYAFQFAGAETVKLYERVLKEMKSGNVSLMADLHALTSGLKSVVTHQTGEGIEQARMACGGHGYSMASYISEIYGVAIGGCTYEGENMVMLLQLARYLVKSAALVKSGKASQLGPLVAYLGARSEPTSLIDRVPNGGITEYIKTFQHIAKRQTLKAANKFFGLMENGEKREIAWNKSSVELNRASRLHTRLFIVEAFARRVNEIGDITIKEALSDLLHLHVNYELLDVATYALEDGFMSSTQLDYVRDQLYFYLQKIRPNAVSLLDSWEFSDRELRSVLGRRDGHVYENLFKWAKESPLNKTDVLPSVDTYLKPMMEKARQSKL
The experiment in a line: Enzyme-coupled kinetic assay, wild-type ACOX-1.1 as purified. The format is biochemical, C. elegans. The settings on record: for rescue of the time-dependent decrease in enzymatic activity: incubation with FAD plus nucleotide, compared with ATP.

The next series deals with ACOX-1.1(E434A). The experiment in a line: FAD koff rate by fluorescence polarization. The format is binding, C. elegans. A digest of the protocol: (§1)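 FAD-bound, non-dialyzed enzyme at 5 μM was run in triplicate. FAD fluorescence anisotropy was recorded in polarization mode on a plate reader over 1 h, with 5 μM FAD alone as the gain/focus control. koff was obtained by fitting to a dissociation kinetics equation. Preparations were 46% (wild type) and 66% (E434A) FAD-bound per dimer.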

Series [2] has as its target T2, apo ACOX-1.1 (Caenorhabditis elegans, UniProt O62140).
T2 sequence (O62140 1-674): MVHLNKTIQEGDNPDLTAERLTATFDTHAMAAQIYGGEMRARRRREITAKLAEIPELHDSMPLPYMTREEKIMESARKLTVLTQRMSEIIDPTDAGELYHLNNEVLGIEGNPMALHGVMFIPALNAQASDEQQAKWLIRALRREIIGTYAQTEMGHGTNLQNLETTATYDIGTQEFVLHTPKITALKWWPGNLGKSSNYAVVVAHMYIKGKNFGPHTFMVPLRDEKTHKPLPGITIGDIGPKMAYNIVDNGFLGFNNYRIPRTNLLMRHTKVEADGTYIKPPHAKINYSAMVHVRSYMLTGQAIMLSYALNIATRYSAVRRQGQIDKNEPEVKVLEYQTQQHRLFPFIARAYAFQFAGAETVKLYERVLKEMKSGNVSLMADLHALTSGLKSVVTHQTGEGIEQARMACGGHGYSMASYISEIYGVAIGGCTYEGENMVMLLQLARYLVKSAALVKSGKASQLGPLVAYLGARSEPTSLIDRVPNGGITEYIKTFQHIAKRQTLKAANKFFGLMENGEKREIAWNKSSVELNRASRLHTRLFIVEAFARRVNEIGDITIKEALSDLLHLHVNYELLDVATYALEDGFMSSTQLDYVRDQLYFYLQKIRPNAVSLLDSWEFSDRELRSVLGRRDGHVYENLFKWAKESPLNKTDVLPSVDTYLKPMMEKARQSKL
The experiment in a line: FAD and ATP dissociation constants by fluorescence polarization. The format is binding, C. elegans.

The target in the next series is T3, ACOX-1.1(R343A) (Caenorhabditis elegans, UniProt O62140, R343A).
T3 sequence (O62140 1-674 R343A): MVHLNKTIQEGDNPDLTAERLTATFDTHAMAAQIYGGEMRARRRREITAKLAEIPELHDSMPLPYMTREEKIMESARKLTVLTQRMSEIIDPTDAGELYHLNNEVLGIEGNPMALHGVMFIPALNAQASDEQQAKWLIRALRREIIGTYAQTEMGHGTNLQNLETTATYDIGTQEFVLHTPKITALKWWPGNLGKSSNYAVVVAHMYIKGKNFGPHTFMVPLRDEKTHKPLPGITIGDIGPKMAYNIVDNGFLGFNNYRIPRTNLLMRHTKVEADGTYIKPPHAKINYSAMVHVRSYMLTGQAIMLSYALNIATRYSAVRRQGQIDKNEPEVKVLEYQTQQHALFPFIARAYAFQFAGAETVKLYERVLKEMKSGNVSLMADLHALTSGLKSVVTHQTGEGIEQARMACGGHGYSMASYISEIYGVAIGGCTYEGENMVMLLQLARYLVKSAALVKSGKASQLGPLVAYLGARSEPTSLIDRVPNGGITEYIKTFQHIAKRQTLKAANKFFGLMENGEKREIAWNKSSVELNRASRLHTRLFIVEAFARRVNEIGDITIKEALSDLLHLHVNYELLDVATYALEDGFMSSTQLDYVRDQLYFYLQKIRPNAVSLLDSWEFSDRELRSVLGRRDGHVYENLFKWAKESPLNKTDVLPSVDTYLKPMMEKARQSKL
The experiment in a line: Enzyme-coupled kinetic assay, ACOX-1.1. In kind it is biochemical, C. elegans.

Series [3] addresses T1, ACOX-1.1. The experiment in a line: FAD koff rate by fluorescence polarization. The settings on record: read-out: koff of FAD. The format is binding, C. elegans. A digest of the protocol:
as §1

The target in the next series is T4, ACOX-1.1(R343Q) (Caenorhabditis elegans, UniProt O62140, R343Q).
T4 sequence (O62140 1-674 R343Q): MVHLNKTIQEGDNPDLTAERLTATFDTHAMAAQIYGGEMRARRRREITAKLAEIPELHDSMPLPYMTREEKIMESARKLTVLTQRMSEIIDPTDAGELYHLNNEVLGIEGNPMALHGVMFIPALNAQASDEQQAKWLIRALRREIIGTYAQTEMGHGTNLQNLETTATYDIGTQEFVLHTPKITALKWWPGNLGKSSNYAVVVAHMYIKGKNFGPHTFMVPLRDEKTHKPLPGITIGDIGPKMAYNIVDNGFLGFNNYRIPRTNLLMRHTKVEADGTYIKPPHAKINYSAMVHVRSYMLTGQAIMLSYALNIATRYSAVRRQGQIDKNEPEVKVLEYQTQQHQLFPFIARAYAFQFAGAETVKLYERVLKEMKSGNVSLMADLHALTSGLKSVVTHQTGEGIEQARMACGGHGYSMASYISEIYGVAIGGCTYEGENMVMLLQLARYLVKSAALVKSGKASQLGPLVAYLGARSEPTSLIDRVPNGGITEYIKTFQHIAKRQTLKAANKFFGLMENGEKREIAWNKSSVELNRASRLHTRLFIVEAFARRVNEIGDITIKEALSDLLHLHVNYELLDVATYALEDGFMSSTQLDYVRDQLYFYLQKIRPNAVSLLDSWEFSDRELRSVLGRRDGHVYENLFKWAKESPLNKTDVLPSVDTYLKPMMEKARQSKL
The experiment in a line: Enzyme-coupled kinetic assay, ACOX-1.1. In kind it is biochemical, C. elegans.

Series [4] deals with T2, apo ACOX-1.1. Nature of the series: Enzyme-coupled kinetic assay, wild-type apo ACOX-1.1. In kind it is biochemical, C. elegans.
The series “SEC” concerns the molecule itself. The experiment in a line: SEC.

Turning to `Cc1cc2nc3c(=O)[nH]c(=O)nc-3n(C[C@H](O)[C@H](O)[C@H](O)COP(=O)(O)OP(=O)(O)OC[C@H]3O[C@@H](n4cnc5c(N)ncnc54)[C@H](O)[C@@H]3O)c2cc1C` [FAD], the “FAD needed to obtain a similar amount of rescue with FAD alone” value on ACOX-1.1 [1] (no ATP) is “at least 100 μM”. Further, the “time in which about half of the bound FAD is lost” value in the series with ACOX-1.1(E434A) (ACOX-1.1(E434A)) is on record as “about half of the bound FAD is lost in an hour”. In addition, the “koff of FAD” value with ACOX-1.1(E434A) (catalytic mutant ACOX-1.1(E434A), 5 μM) was 0.0002 s⁻¹. On apo ACOX-1.1 [2] (KD of ACOX-1.1 for FAD, in the presence of ATP (350 μM)), the Kd is about 0.45 µM. The “KD of ACOX-1.1 for FAD” value at apo ACOX-1.1 [2] (in the absence of ATP) was “could not be measured because it is too high”. Besides, the EC50 on ACOX-1.1(R343A) is over 1000 µM; on ACOX-1.1(R343Q) it was over 1000 µM; on apo ACOX-1.1 [4] (EC50 for FAD (high-affinity site), 350 μM ATP, 95% CI: 358–476 nM), 0.385 µM; at apo ACOX-1.1 [4] (lower EC50 for FAD, absence of ATP, 95% CI: 6.1–27.5 μM), 13 µM; on apo ACOX-1.1 [4] (read-out: EC50 for FAD (low-affinity site), estimated, 350 μM ATP, 95% CI: 74–203 μM), 177 µM. Also, the koff on ACOX-1.1 [3] was 0.000536 s⁻¹.
On to `Nc1ncnc2c1ncn2[C@@H]1O[C@H](COP(=O)(O)O)[C@@H](O)[C@H]1O` [AMP], for which the “rescue of the time-dependent decrease in enzymatic activity” value (shortened to “rescue of the time-dependent decrease”) on ACOX-1.1 [1] is listed as “None of these nucleotides are able to rescue the time-dependent decrease in enzymatic activity as well as ATP”.
On to `Nc1ncnc2c1ncn2[C@H]1C[C@H](O)[C@@H](COP(=O)(O)OP(=O)(O)OP(=O)(O)O)O1` [deoxy-ATP], for which the “rescue of the time-dependent decrease” value at ACOX-1.1 [1] is “None of these nucleotides are able to rescue the time-dependent decrease in enzymatic activity as well as ATP”.
Still for that read-out and setting: then `Nc1ncnc2c1ncn2[C@@H]1O[C@H](COP(=O)(O)OP(=O)(O)O)[C@@H](O)[C@H]1O` [ADP], with “None of these nucleotides are able to rescue the time-dependent decrease in enzymatic activity as well as ATP”.
In the case of `Nc1nc2c(ncn2[C@@H]2O[C@H](COP(=O)(O)OP(=O)(O)OP(=O)(O)O)[C@@H](O)[C@H]2O)c(=O)[nH]1` [GTP], at ACOX-1.1 [1], the “rescue of the time-dependent decrease” value was “None of these nucleotides are able to rescue the time-dependent decrease in enzymatic activity as well as ATP”.

B1: ACOX-1.1(H396G) (enzyme, C. elegans, UniProt O62140 1-674, looked up)
chain: MVHLNKTIQEGDNPDLTAERLTATFDTHAMAAQIYGGEMRARRRREITAKLAEIPELHDSMPLPYMTREEKIMESARKLTVLTQRMSEIIDPTDAGELYHLNNEVLGIEGNPMALHGVMFIPALNAQASDEQQAKWLIRALRREIIGTYAQTEMGHGTNLQNLETTATYDIGTQEFVLHTPKITALKWWPGNLGKSSNYAVVVAHMYIKGKNFGPHTFMVPLRDEKTHKPLPGITIGDIGPKMAYNIVDNGFLGFNNYRIPRTNLLMRHTKVEADGTYIKPPHAKINYSAMVHVRSYMLTGQAIMLSYALNIATRYSAVRRQGQIDKNEPEVKVLEYQTQQHRLFPFIARAYAFQFAGAETVKLYERVLKEMKSGNVSLMADLHALTSGLKSVVTGQTGEGIEQARMACGGHGYSMASYISEIYGVAIGGCTYEGENMVMLLQLARYLVKSAALVKSGKASQLGPLVAYLGARSEPTSLIDRVPNGGITEYIKTFQHIAKRQTLKAANKFFGLMENGEKREIAWNKSSVELNRASRLHTRLFIVEAFARRVNEIGDITIKEALSDLLHLHVNYELLDVATYALEDGFMSSTQLDYVRDQLYFYLQKIRPNAVSLLDSWEFSDRELRSVLGRRDGHVYENLFKWAKESPLNKTDVLPSVDTYLKPMMEKARQSKL
As to B1, the “stoichiometry N” value in the series “SEC” stood at 2.

B2: ACOX-1.1(R536E) (enzyme, C. elegans, UniProt O62140 1-674, looked up)
chain: MVHLNKTIQEGDNPDLTAERLTATFDTHAMAAQIYGGEMRARRRREITAKLAEIPELHDSMPLPYMTREEKIMESARKLTVLTQRMSEIIDPTDAGELYHLNNEVLGIEGNPMALHGVMFIPALNAQASDEQQAKWLIRALRREIIGTYAQTEMGHGTNLQNLETTATYDIGTQEFVLHTPKITALKWWPGNLGKSSNYAVVVAHMYIKGKNFGPHTFMVPLRDEKTHKPLPGITIGDIGPKMAYNIVDNGFLGFNNYRIPRTNLLMRHTKVEADGTYIKPPHAKINYSAMVHVRSYMLTGQAIMLSYALNIATRYSAVRRQGQIDKNEPEVKVLEYQTQQHRLFPFIARAYAFQFAGAETVKLYERVLKEMKSGNVSLMADLHALTSGLKSVVTHQTGEGIEQARMACGGHGYSMASYISEIYGVAIGGCTYEGENMVMLLQLARYLVKSAALVKSGKASQLGPLVAYLGARSEPTSLIDRVPNGGITEYIKTFQHIAKRQTLKAANKFFGLMENGEKREIAWNKSSVELNRASELHTRLFIVEAFARRVNEIGDITIKEALSDLLHLHVNYELLDVATYALEDGFMSSTQLDYVRDQLYFYLQKIRPNAVSLLDSWEFSDRELRSVLGRRDGHVYENLFKWAKESPLNKTDVLPSVDTYLKPMMEKARQSKL
Consider B2, for which the “stoichiometry N” value in “SEC” is 2.
